Where a name gives a salt, the structure may show the parent alone. Residues, ends and D or L forms follow the SMILES beside them. *: point of attachment. X2 = O=C(N/N=C1/CC[C@@]2(O)[C@H]3Cc4ccc(O)c5c4[C@@]2(CCN3CC2CC2)[C@H]1O5)*; X1 = CN1CC[C@]23c4c5ccc(O)c4O[C@H]2/C(=N\NC(=O)*)CC[C@@]3(O)[C@H]1C5
Tests used:
Mu-type opioid receptor = Mu-type opioid receptor (Cavia porcellus, UniProt P97266); experiment: Binding affinity against Opioid receptor mu 1 of guinea pig brain membranes using 0.5 nM of [3H]naloxone as radioligand
Method in brief: (§1)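 Incubations in 50 mM Tris buffer, pH 7.4, with 100 mM NaCl and bacitracin (50 μg/mL).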

[1] = target: Kappa-type opioid receptor (Cavia porcellus, UniProt P41144); experiment: Binding affinity against Opioid receptor kappa 1 of guinea pig brain membranes using 1 nM of (-)-[3H]ethylketazocine as radioligand; method in brief: as §1
Kappa-type opioid receptor, sequence (P41144 whole entry): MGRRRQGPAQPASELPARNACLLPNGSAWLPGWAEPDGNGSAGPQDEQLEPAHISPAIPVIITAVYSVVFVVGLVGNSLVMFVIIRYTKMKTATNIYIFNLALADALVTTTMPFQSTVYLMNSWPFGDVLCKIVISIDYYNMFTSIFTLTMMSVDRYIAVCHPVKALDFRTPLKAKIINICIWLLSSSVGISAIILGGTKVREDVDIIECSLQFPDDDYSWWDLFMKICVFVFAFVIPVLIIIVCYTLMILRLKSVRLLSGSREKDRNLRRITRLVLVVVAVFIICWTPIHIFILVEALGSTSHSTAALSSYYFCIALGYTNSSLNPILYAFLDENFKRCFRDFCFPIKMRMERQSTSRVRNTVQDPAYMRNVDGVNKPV

Mu-type opioid receptor, sequence (P97266 whole entry): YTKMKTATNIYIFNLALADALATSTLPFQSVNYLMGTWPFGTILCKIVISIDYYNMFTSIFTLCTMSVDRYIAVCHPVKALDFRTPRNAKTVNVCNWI

Row | Structure (SMILES) | Ki (Mu-type opioid receptor) [nM] | Ki [1] [nM]
1 | CC[C@H](C)[C@H](NC(=O)[C@H](CCCN=C(N)N)NC(=O)[C@H](CCCN=C(N)N)NC(=O)[C@H](CC(C)C)NC(=O)[C@H](Cc1ccccc1)NC(=O)N/N=C1/CC[C@@]2(O)[C@H]3Cc4ccc(O)c5c4[C@@]2(CCN3C)[C@H]1O5)C(=O)OC (X1-FLRRI-OMe) | 15.5 | 9.8
2 | CC(C)CC(NC(=O)C(Cc1ccccc1)NC(=O)N/N=C1/CC[C@@]2(O)C3Cc4ccc(O)c5c4C2(CCN3CC2CC2)[C@H]1O5)C(=O)O (some centres undefined) | 0.76 | 2.8
3 | CN1CCC23c4c5ccc(O)c4O[C@H]2/C(=N\NC(N)=O)CC[C@@]3(O)C1C5 (some centres undefined) [OXYMORPHONE SEMICARBAZONE HYDROCHLORIDE] | 14.5 | 179
4 | CC[C@H](C)[C@H](NC(=O)[C@H](CCCNC(=N)N)NC(=O)[C@H](CCCNC(=N)N)NC(=O)[C@H](CC(C)C)NC(=O)[C@H](Cc1ccccc1)NC(=O)CNC(=O)CNC(=O)[C@@H](N)Cc1ccc(O)cc1)C(=O)OC | 340 | 40
5 | CC(C)CC(NC(=O)C(Cc1ccccc1)NC(=O)N/N=C1/CC[C@@]2(O)C3Cc4ccc(O)c5c4C2(CCN3C)[C@H]1O5)C(=O)O (some centres undefined) | 14.8 | 96
6 | CC[C@H](C)[C@H](NC(=O)[C@H](CCCN=C(N)N)NC(=O)[C@H](CCCN=C(N)N)NC(=O)[C@H](CC(C)C)NC(=O)[C@H](Cc1ccccc1)NC(=O)N/N=C1/CC[C@@]2(O)[C@H]3Cc4ccc(O)c5c4[C@@]2(CCN3CC2CC2)[C@H]1O5)C(=O)OC (X2-FLRRI-OMe) | 2.3 | 2.2
7 | NC(=O)N/N=C1/CC[C@@]2(O)C3Cc4ccc(O)c5c4C2(CCN3CC2CC2)[C@H]1O5 (some centres undefined) [NALTREXONE SEMICARBAZONE] | 0.48 | 2.6

Source: ChEMBL document CHEMBL1123307, “Peptides as receptor selectivity modulators of opiate pharmacophores” (J Med Chem, 1986)
